From ChEMBL document CHEMBL2034826, “Novel 1,2,4-triazole and imidazole derivatives of L-ascorbic and imino-ascorbic acid: synthesis, anti-HCV and antitumor activity evaluations” (Bioorg Med Chem, 2012) come the findings set out here.

By EC50 is commonly meant the concentration at which the effect is half-maximal. By EC90 is commonly meant the point of the concentration-response curve where the effect stands at 90%. By CC50 is commonly meant the concentration giving 50% cytotoxicity. For orientation: IC50 means the point on the concentration scale where inhibition reaches its midpoint.

SMILES strings stand for the structures. Converted amounts (≈) assume the structure as drawn.

One data set relates to Hepatitis C virus. Briefly: Antiviral activity against HCV genotype 1b infected in HuH 5.2 cells expressing 1389luc-ubi-neo/NS3-3' assessed as inhibition of viral replication after 72 hrs by luciferase reporter gene assay. Particulars: Huh-5-2, 72 h. It is filed as functional, organism-based, Hepacivirus hominis. In outline:
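Huh 5.2 cells carrying the genotype 1b I389luc-ubi-neo/NS3-3'/5.1 replicon, seeded at 6500 cells/well in medium without Geneticin and left overnight. Four-step 1-to-5 compound dilutions, 72 h at 37 °C. Cells washed and lysed, then luciferase luminescence read and expressed as percent of untreated controls. EC50 and EC90 from the dose-response curve.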
On the technique in general: Reporter assays use an easily measured gene product as a stand-in for the process of interest.

Data set [1] can be described thus: Cytotoxicity against human HuH5.2 cells after 72 hrs by MTS assay. It counts as cell-based, Huh-5-2. Summed up:
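Replicon-bearing Huh 5.2 cells treated in parallel with the antiviral plates using a four-step 1-to-5 dilution series for 72 h. Medium replaced with 5% MTS in phenol red-free medium for 1.5 h, absorbance read at 498 nm, and converted to percent of untreated controls. CC50 is the concentration that reduces metabolic activity by 50%, taken from the dose-response curve.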
(In general: Tetrazolium assays rely on reduction of a dye to a coloured formazan, in cell work by metabolically active cells.)

Data set [2] can be described thus: Cytostatic activity against mouse L1210/0 after 48 hrs by cell counting. It counts as functional. Particulars: L1210/0, 48 h. In outline: (§1)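 Suspension leukaemia cells in RPMI-1640 with 10% FBS, 2 mM L-glutamine, 0.075% NaHCO3. Seeded at 5–7.5 × 10^4 cells/well with compound and grown at 37 °C for 48 h (L1210) or 72 h (CEM). Cells counted by Coulter counter. IC50 is the concentration that reduces viable cell number by 50%.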

Data set [3] concerns CCRF-CEM. Put plainly: Cytostatic activity against human CEM/0 after 72 hrs by cell counting. It counts as functional. Summed up:
as §1

A further data set has as its system HeLa. Put plainly: Antiproliferative activity against human HeLa cells after 72 hrs by MTT assay. It counts as functional, cell-based. Summed up:
(§2)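 Monolayer lines grown in DMEM with 10% FBS, 2 mM L-glutamine, penicillin/streptomycin, 37 °C, 5% CO2. Seeded at 3000–6000 cells/well by doubling time, then compound added as five 10-fold dilutions (1 × 10^-8 to 1 × 10^-4 M), DMSO ≤0.1%, for 72 h. MTT read-out converted to percentage growth versus untreated wells. IC50 from linear regression. Quadruplicate points, three experiments.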

The subject of a further data set is MCF7. Put plainly: Antiproliferative activity against human MCF7 cells after 72 hrs by MTT assay. It counts as functional, cell-based. The conditions noted are these: MCF7, 72 h. In outline: as §2
Another data set deals with HepG2. Briefly: Antiproliferative activity against human HepG2 cells after 72 hrs by MTT assay. It counts as functional, cell-based. The conditions noted are these: HepG2, 72 h. In outline:
as §2

The test system of the next data set is SW-620. Put plainly: Antiproliferative activity against human SW620 cells after 72 hrs by MTT assay. It counts as functional, cell-based. The conditions noted are these: SW-620, 72 h. Summed up: as §2
A further data set concerns MIA PaCa-2. Put plainly: Antiproliferative activity against human MIAPaCa2 cells after 72 hrs by MTT assay. Particulars: MIA PaCa-2, 72 h. It counts as functional, cell-based. In outline:
as §2

Another data set deals with WI-38. Briefly: Antiproliferative activity against human WI38 cells after 72 hrs by MTT assay. It counts as cell-based. The conditions noted are these: WI-38, 72 h. Summed up:
as §2

Data set [4] is described as follows: Selectivity index, ratio of CC50 for human HuH5.2 cells to EC50 for HCV genotype 1b.
The subject of data set [5] is L1210. Put plainly: Ratio of ribavirin IC50 to compound IC50 for IMPDH in mouse L1210 cells. It counts as cell-based.
In data set [6] the test system is CCRF-CEM. Briefly: Ratio of ribavirin IC50 to compound IC50 for IMPDH in human CEM cells. It is filed as cell-based.
A short description of data set [7]: (§3) Inhibition of IMPDH in mouse L1210 cells assessed as […] after 20 to 60 mins. It is filed as cell-based. In outline: (§4)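 Intact L1210 or CEM cells given [2,8-3H]hypoxanthine, which the cells convert to labelled IMP. IMPDH activity measured as 3H release, sampled at 20, 40 and 60 min with or without compound at varying concentrations. After centrifugation at 1100×g for 10 min, supernatant radioactivity counted. Free 3H before cell incubation was below 10% of added label.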

Data set [8] concerns L1210. The data set is described as §3. It counts as cell-based. Summed up:
as §4

Data set [9] is described as follows: (§5) Inhibition of IMPDH in human CEM cells assessed as […] after 20 to 60 mins. It is filed as cell-based. Particulars: CCRF-CEM. Summed up:
as §4

Data set [10] deals with CCRF-CEM. Described as §5. It counts as cell-based. Summed up:
as §4

Take `N#Cc1ncn(C/C=C2\OC(=O)C(OCc3ccccc3)=C2OCc2ccccc2)c1C#N` (mixture of isomers): in the data set with Hepatitis C virus, the EC50 was > 100 µg/mL. Moreover, the EC90 in the data set with Hepatitis C virus was > 100 µg/mL. Besides, in [1], the CC50 at 72 h was > 100 µg/mL. Also, the IC50 in data set [2] worked out at 21 µM; with CCRF-CEM [3] it was 7.3 µM; in the data set with HeLa it was 59 µM; in the data set on MCF7 it was 63 µM; in the data set on HepG2 it was 92 µM; in the data set with SW-620, 73 µM. Besides, the figures for the IC50 in the data set with MIA PaCa-2 and in the data set on WI-38 were 36 µM and 73 µM, respectively.
As for `COC(=O)c1ncn(CC=C2OC(=O)C(OCc3ccccc3)=C2OCc2ccccc2)c1C(=O)OC` (mixture of isomers), the EC50 in the data set on Hepatitis C virus turned out to be 13.3 µg/mL. In addition, in the data set with Hepatitis C virus, the EC90 was 22.7 µg/mL. Moreover, the CC50 at 72 h in [1] was 70.5 µg/mL. The “Ratio CC50/EC50” value in data set [4] is 5.3. Besides, the IC50 was found to be 32 µM in data set [2]; 10 µM with CCRF-CEM [3]; 34 µM with HeLa; 52 µM in the data set with MCF7; 55 µM in the data set with HepG2; 49 µM with SW-620. Besides, the concentration for half-maximal inhibition (IC50) was 33 µM in the data set with MIA PaCa-2 and > 100 µM with WI-38. Besides, the Ratio IC50 in the data set on L1210 [5] and in the data set with CCRF-CEM [6] was 50 in each case.
As for `COC(=O)c1ncn(C[C@H](O)[C@H]2OC(=O)C(OCc3ccccc3)=C2OCc2ccccc2)n1`, in the data set on Hepatitis C virus, the EC50 worked out at 62.1 µg/mL (≈ 133 µM). Besides, the CC50 at 72 h in data set [1] was > 100 µg/mL. For the same compound, the IC50 (in [2]; in the data set on CCRF-CEM [3]; in the data set with HeLa; in the data set with MCF7; with HepG2; in the data set with SW-620) was > 100 µM in each case. The IC50 in the data set on MIA PaCa-2 and in the data set on WI-38 was > 100 µM in each case.
As for `NC(=O)c1ncn([C@@H]2O[C@H](CO)[C@@H](O)[C@H]2O)n1` [RIBAVIRIN], the half-inhibitory concentration (IC50) in data set [2] stood at 22 µM; in the data set on CCRF-CEM [3], 63 µM; in data set [7], 1 µM; in data set [9], 1 µM. The inhibition entry with L1210 [8] and with CCRF-CEM [10] was “Dose-dependent effect” in each case.
Regarding `COC(=O)c1ncn(CCC2(O)NC(=O)C(OCc3ccccc3)=C2OCc2ccccc2)c1C(=O)OC` (stereo unspecified), the EC50 with Hepatitis C virus was found to be 36.6 µg/mL (≈ 70.2 µM). Further, the EC90 in the data set with Hepatitis C virus came out at 81.3 µg/mL (≈ 156 µM). The CC50 at 72 h in data set [1] is > 100 µg/mL. The IC50 in data set [2] is 46 µM; with CCRF-CEM [3] it was 35 µM; in the data set on HeLa, 81 µM; in the data set with MCF7, > 100 µM; with HepG2, > 100 µM; with SW-620, > 100 µM. For the same compound, the figures for the IC50 in the data set with MIA PaCa-2 and in the data set with WI-38 were 47 µM and 52 µM, respectively.
`O=c1[nH]cc(F)c(=O)[nH]1` [FLUOROURACIL]: the IC50 in the data set on HeLa worked out at 14.9 µM; in the data set with MCF7, 66.9 µM; with HepG2, 56.2 µM; with SW-620, 6.68 µM; in the data set on MIA PaCa-2 it was 11.7 µM; in the data set with WI-38, 24.7 µM.
With `NC(=O)c1ncn(CCC2(O)NC(=O)C(OCc3ccccc3)=C2OCc2ccccc2)c1C(N)=O` (stereo unspecified), in the data set on Hepatitis C virus, the EC50 is > 100 µg/mL. In the data set with Hepatitis C virus, the EC90 is > 100 µg/mL. In addition, the CC50 at 72 h in data set [1] is > 100 µg/mL. The IC50 in [2] is 198 µM; in the data set with CCRF-CEM [3], 154 µM; in the data set with HeLa it was > 100 µM; with MCF7, > 100 µM; with HepG2, > 100 µM; in the data set on SW-620, > 100 µM. Besides, the figures for the half-inhibitory concentration (IC50) in the data set with MIA PaCa-2 and in the data set with WI-38 were > 100 µM and 98 µM, respectively. Besides, the Ratio IC50 in the data set on L1210 [5] and in the data set with CCRF-CEM [6] was 50 each time.
For `COc1cccc2c1C(=O)c1c(O)c3c(c(O)c1C2=O)C[C@@](O)(C(=O)CO)C[C@@H]3O[C@H]1C[C@H](N)[C@H](O)[C@H](C)O1` [DOXORUBICIN], the IC50 stood at 1.3 µM in [2]; 0.39 µM with CCRF-CEM [3]; 0.05 µM in the data set with HepG2; 0.04 µM with SW-620; 0.03 µM with MIA PaCa-2; 0.04 µM with WI-38.
As for `NC(=O)c1ncn(CCC2(O)NC(=O)C(OCc3ccccc3)=C2OCc2ccccc2)n1` (stereo unspecified), in the data set with Hepatitis C virus, the EC50 was > 100 µg/mL. Further, in the data set on Hepatitis C virus, the concentration for an effect of 90% (EC90) is > 100 µg/mL. Besides, in data set [1], the CC50 at 72 h was > 100 µg/mL. For the same compound, the IC50 in data set [2] was ≥ 500 µM; with CCRF-CEM [3], 445 µM; in the data set with HeLa, > 100 µM; with MCF7, 61 µM; in the data set on HepG2 it was 66 µM; with SW-620, > 100 µM. Besides, the IC50 with MIA PaCa-2 and in the data set with WI-38 was > 100 µM in each case.
Consider `COC(=O)c1ncn(CC=C2OC(=O)C(O)=C2O)n1` (mixture of isomers), for which, in the data set on Hepatitis C virus, the EC50 worked out at 61.3 µg/mL. Further, the CC50 at 72 h in data set [1] was > 100 µg/mL. Also, the IC50 was 370 µM in data set [2]; > 500 µM with CCRF-CEM [3]; > 100 µM with HeLa; > 100 µM with MCF7; > 100 µM in the data set with HepG2; > 100 µM with SW-620. Also, the IC50 in the data set with MIA PaCa-2 and in the data set with WI-38 was > 100 µM each time.
For `COC(=O)c1ncn(CC=C2OC(=O)C(OCc3ccccc3)=C2OCc2ccccc2)n1` (mixture of isomers), in the data set on Hepatitis C virus, the EC50 amounted to 78.5 µg/mL. Besides, the EC90 in the data set on Hepatitis C virus is > 100 µg/mL. In addition, the CC50 at 72 h in data set [1] is > 100 µg/mL. In addition, the IC50 in [2] was 103 µM; in the data set on CCRF-CEM [3], 44 µM; with HeLa, 97 µM; in the data set on MCF7, 54 µM; with HepG2 it was 70 µM; in the data set on SW-620, > 100 µM. Moreover, the results for the IC50 in the data set on MIA PaCa-2 and in the data set on WI-38 were 80 µM and > 100 µM, respectively. Further, the Ratio IC50 in the data set on L1210 [5] and in the data set with CCRF-CEM [6] was 50 in each case.
